Where two headings read alike, the source gives them in different places.
Legend:
[1] = tested on: BGC-823 gastric cancer xenografts; experiment: Tumor growth assay, BGC-823 xenograft; assay type: in vivo, BALB/c nude mice; details: dosing from day 7, sacrificed day 28, n = 6
Summary of the method: (§1)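 Female BALB/c nude mice, 4–5 weeks old and housed SPF, were implanted s.c. in the right flank with BGC-823 or HT-29 cells. At 100 mm3 tumours, mice were randomised into 7 groups. Arms were PBS, reference agents (80 mg/kg/7d; 5 mg/kg/7d) and test peptides at 5 mg/kg daily or every 4 days. Body weight and tumour volume were tracked; tumours were weighed at sacrifice; n = 6, mean ± SD.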

[2] = tested on: zebrafish embryo subintestinal vessels (SIVs); experiment: Zebrafish angiogenesis model; assay type: in vivo; details: yolk sac microinjection at 2 dpf, read at 3 dpf, 10 zebrafish per group analysed
Summary of the method: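 Transgenic zebrafish received test peptide by yolk-sac microinjection at 2 dpf, 30 embryos per group, with a positive control included. After a further 24 h, 10 embryos per group were randomly chosen. Fluorescent subintestinal vessels were imaged and SIV area was quantified by image analysis (mean ± SD, three to four independent experiments).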

[3] = tested on: HT-29 colon cancer xenografts; experiment: Tumor growth assay, HT-29 xenograft; assay type: in vivo, BALB/c nude mice; details: dosing from day 7, sacrificed day 28, n = 6
Summary of the method: as §1

[4] = in rats; cited from earlier work
[5] = in humans; cited from earlier work
[6] = in mice; cited from earlier work
[7] = in rabbits, estimated; cited from earlier work

Compound: Avastin: recombinant humanized monoclonal IgG1 antibody against VEGF-A
- inhibition rate on BGC-823 xenografts ([1]; 5 mg/kg/7d): 79.54%
- angiogenesis of SIV plexus in zebrafish embryos (SIV area) [2]: inhibited the angiogenesis of SIV plexus
- inhibition rate on HT-29 xenograft ([3]; 5 mg/kg/7d): 77.91%

Compound: O=P1(N(CCCl)CCCl)NCCCO1 (stereo not drawn) [CTX, Cyclophosphamide]
- inhibition rate on BGC-823 xenografts ([1]; 80 mg/kg/7d, positive group): 65.9%
- inhibition rate on HT-29 xenograft ([3]; 80 mg/kg/7d, positive group): 78.02%

Compound: Albumin
- half-life [4]: 1.9 days
- half-life [5]: 19 days
- half-life [6]: 1.0 days
- half-life [7]: 5.55 days
